The source of these data is the array DNA melting data of Ke et al. (doi:10.1101/2024.01.08.574731).

Data set [1] in a line: folding enthalpy; higher = less favourable; fluorescence melt of hairpins on a sequencing array, two-state fit. The settings on record: sodium 0.088 M. The method in brief: (§1)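 Library hairpins on a sequenced MiSeq flow cell carried annealed Cy3 and quencher oligos, and their Cy3 fluorescence was imaged in 50 mM Na-HEPES pH 8.0 with 25 mM NaCl, in 2.5 °C steps up to 60 °C. Signals were normalised to Cy3 before quenching and to control constructs. Melting temperature and folding enthalpy were obtained from bootstrapped two-state fits, combined by inverse-variance weighting across four replicates, and the fitted temperatures were then raised by 9.35 °C to match UV melts.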

Data set [2] is described as follows: melting temperature; fluorescence melt of hairpins on a sequencing array, two-state fit, raised by 9.35 °C to match UV melts. The settings on record: sodium 0.088 M. The method in brief:
as §1

For GCAAGCGAAAGCTTCTGC ((((((....)))..))), the folding enthalpy in data set [1] was -11.5 kcal/mol. Besides, in data set [2], the Tm was determined as 42.1 °C.

Consider GATCTAGGTGTAGATC ((((((....)))))), for which the folding enthalpy in data set [1] is -31 kcal/mol. For the same sequence, in data set [2], the Tm is 42.9 °C.

As for GCATCCGGAAACAGATGC (((((.(....).))))), in data set [1], the folding enthalpy was -36.8 kcal/mol. In data set [2], the Tm was determined as 45 °C.

On to GATCTCTGCAGAGATC ((((((....)))))), for which the folding enthalpy in data set [1] is -41.6 kcal/mol. For the same sequence, in data set [2], the Tm came out at 57 °C.

CGCGGAAAGGTCCGCG ((((((....)))))): the folding enthalpy in data set [1] was -45.8 kcal/mol. For the same sequence, the Tm in data set [2] amounted to 61.9 °C.

For the sequence GATCCATCTATGGATC ((((((....)))))), in data set [1], the folding enthalpy was -39.3 kcal/mol. In addition, the Tm in data set [2] came to 55.8 °C.

For the sequence GACGAAGGAAACCTCGTC (((((.(....).))))), the folding enthalpy in data set [1] was -33 kcal/mol. Also, the Tm in data set [2] stood at 46 °C.

As for GCACATGGAAACATGTGC (((((((....))))))), the folding enthalpy in data set [1] is -43.4 kcal/mol. Also, the Tm in data set [2] turned out to be 67.4 °C.

For GCTATGCGAAAGCAGTGC ((..(((....)))..)), the folding enthalpy in data set [1] is -19.1 kcal/mol. Moreover, in data set [2], the Tm amounted to 46.9 °C.

Turning to GCGTACTTACGC ((((....)))), the folding enthalpy in data set [1] is -26.1 kcal/mol. Besides, the Tm in data set [2] amounted to 54.7 °C.

Turning to GTTGATGGAAACATCGAC ((.((((....)))).)), in data set [1], the folding enthalpy is -35.9 kcal/mol. The Tm in data set [2] turned out to be 48.5 °C.

As to GGAGTCGAAAGACTGTCC ((((((....)))..))), in data set [1], the folding enthalpy is -12.1 kcal/mol. The Tm in data set [2] was 35.2 °C.

For GATCGTCAATACGATC ((((((....)))))), in data set [1], the folding enthalpy was -39.2 kcal/mol. Further, in data set [2], the Tm turned out to be 54.6 °C.

Regarding GCAAGCGAAAGCTATTGC ((((((....)))..))), the folding enthalpy in data set [1] was -17.5 kcal/mol. In data set [2], the Tm was 42.8 °C.

As to GATCTGGATACAGATC ((((((....)))))), in data set [1], the folding enthalpy was -34 kcal/mol. For the same sequence, the Tm in data set [2] was determined as 56.7 °C.

As to GATCGTGTTAACGATC ((((((....)))))), the folding enthalpy in data set [1] was -36 kcal/mol. In data set [2], the Tm is 66.9 °C.

For the sequence GTATTCCGAAAGGATAC (((.(((....)))))), the folding enthalpy in data set [1] is -19.7 kcal/mol. In addition, in data set [2], the Tm worked out at 38.9 °C.

As to GCTACCGAAAGGTGCAGC ((((((....)))..))), the folding enthalpy in data set [1] was -12.6 kcal/mol. In addition, in data set [2], the Tm amounted to 43.5 °C.

Consider GCCTCGCGAAAGCCAAGC ((.(.((....)).).)), for which, in data set [1], the folding enthalpy was -6.14 kcal/mol. The Tm in data set [2] came to 28.4 °C.

Turning to GATCATAATTATGATC ((((((....)))))), in data set [1], the folding enthalpy was -42 kcal/mol. The Tm in data set [2] was found to be 47.8 °C.

On to GTCCAAACGAAAGTTGAC (((..(((....)))))), for which the folding enthalpy in data set [1] was -16.8 kcal/mol. Moreover, the Tm in data set [2] turned out to be 31.6 °C.

Take GAAAATACGAAAGTATTC (((..(((....)))))): in data set [1], the folding enthalpy is -13.7 kcal/mol. Also, the Tm in data set [2] amounted to 27.7 °C.

As for GACGCGGGAAACCGTGTC (((.(((....))).))), the folding enthalpy in data set [1] was -39.4 kcal/mol. The Tm in data set [2] was determined as 58.2 °C.

Regarding GAGTGTGGAAACATGCTC (((..((....))..))), the folding enthalpy in data set [1] was -31.2 kcal/mol. The Tm in data set [2] worked out at 38.7 °C.

Take GGTTAGCGAAAGCTCACC (((.(((....))).))): in data set [1], the folding enthalpy is -26.6 kcal/mol. Besides, the Tm in data set [2] stood at 49.1 °C.

Regarding GGCCGGCCGAAAGGCGCC (((..(((....)))))), in data set [1], the folding enthalpy is -15.1 kcal/mol. The Tm in data set [2] turned out to be 57.3 °C.

On to GTAGTACGAAAGTAGTAC (((.(((....))).))), for which, in data set [1], the folding enthalpy was -33.5 kcal/mol. Moreover, in data set [2], the Tm was 47.3 °C.

In the case of GGTGACGCGAAAGCGACC (((..(((....)))))), the folding enthalpy in data set [1] was -12.1 kcal/mol. For the same sequence, the Tm in data set [2] amounted to 40.4 °C.

As to GAGGACGAAAGTCCCTC ((((((....))).))), the folding enthalpy in data set [1] is -11.3 kcal/mol. In data set [2], the Tm was found to be 51.2 °C.

For the sequence GGACTCCGAAAGGATTCC (((.(((....))).))), the folding enthalpy in data set [1] is -30.2 kcal/mol. Also, the Tm in data set [2] was 47 °C.

On to CGTAGCGGAAACGCCACG (((.(((....))).))), for which the folding enthalpy in data set [1] is -32 kcal/mol. For the same sequence, the Tm in data set [2] was found to be 46.9 °C.

On to GCGGCCGAAAGGCCACGC ((((((....)))..))), for which the folding enthalpy in data set [1] is -13.6 kcal/mol. Moreover, the Tm in data set [2] worked out at 65.1 °C.

In the case of GATCGGTATACCGATC ((((((....)))))), in data set [1], the folding enthalpy is -36.7 kcal/mol. Besides, the Tm in data set [2] turned out to be 64.3 °C.

As to GTGACCGAAAGGTGCCAC ((((((....)))..))), the folding enthalpy in data set [1] was -12.1 kcal/mol. Besides, the Tm in data set [2] was found to be 30.2 °C.

With GCGGAGTCGAAAGACCGC (((..(((....)))))), the folding enthalpy in data set [1] was -38 kcal/mol. Moreover, the Tm in data set [2] is 53.7 °C.

On to GCTCGAGAAATCGAGC ((((((....)))))), for which, in data set [1], the folding enthalpy was -37.4 kcal/mol. Further, in data set [2], the Tm stood at 66.5 °C.

In the case of GATCGGTAAGCCGATC ((((((....)))))), the folding enthalpy in data set [1] was -49.4 kcal/mol. The Tm in data set [2] came to 58.9 °C.
